The values below come from ChEMBL document CHEMBL1255332, “Isobolographic analysis of pharmacodynamic interactions between antifungal agents and ciprofloxacin against Candida albicans and Aspergillus fumigatus” (Antimicrob Agents Chemother, 2008).

≈ marks a conversion by molar mass, not a printed value.

Type in all cases: functional, organism-based
Assay [1] relates to Candida albicans. The experiment in a line: Antifungal activity against Candida albicans CA362 by spectrophotometry. Summed up:
(§1)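 Clinical C. albicans blastoconidia came from 1- to 2-day Sabouraud cultures, with a final inoculum of 5 × 10^2 to 2.5 × 10^3 CFU/ml in RPMI 1640 buffered to pH 7 with 0.165 M MOPS. Incubation was 37°C for 24 h. A405 was corrected against a conidium-free plate and expressed as % of drug-free control, and an Emax model was fitted for EC50. Three replicates.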

Assay [2] has as its system Aspergillus fumigatus. The assay is described as follows: Antifungal activity against Aspergillus fumigatus AF2025 spectrophotometry. Summed up: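 Conidia from 5–7-day Sabouraud agar cultures were adjusted to 80–82% transmittance at 530 nm, giving a final 0.4 × 10^4 to 5 × 10^4 CFU/ml in RPMI 1640 buffered at pH 7 with 0.165 M MOPS. They were tested in a checkerboard alone or with ciprofloxacin for 24 h at 37°C. A405 was converted to % of drug-free growth after background subtraction, an Emax model was fitted, and each test was run in triplicate.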

Assay [3] relates to Candida albicans. The experiment in a line: Antifungal activity against Candida albicans CA5685 by spectrophotometry. Summed up:
as §1

The test system of assay [4] is Aspergillus fumigatus. The assay is described as follows: Antifungal activity against Aspergillus fumigatus AF2350 by spectrophotometry. Summed up:
(§2)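 Clinical A. fumigatus conidia were harvested from 5- to 7-day Sabouraud cultures, with a final inoculum of 0.4 × 10^4 to 5 × 10^4 CFU/ml in RPMI 1640 (0.165 M MOPS, pH 7). Incubation was 37°C for 24 h. Growth at 405 nm, background-subtracted, was expressed as % of drug-free control, and an Emax model was fitted to give EC50. Three replicates.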

In assay [5] the test system is Aspergillus fumigatus. The assay is described as follows: Antifungal activity against Aspergillus fumigatus AF4215 spectrophotometry. In outline: as §2
Assay [6] relates to Candida albicans. The assay is described as follows: Antifungal activity against Candida albicans CA8621 by spectrophotometry. In outline:
as §1

What is called EC50 is the midpoint of the concentration-response curve. A lower EC50 goes with an effect from little substance. The term MIC denotes the smallest concentration in the dilution series that meets the test's criterion for growth inhibition. For the compound `C[C@@H]1[C@H](O)[C@@H](C)/C=C/C=C/C=C/C=C/C=C/C=C/C=C/[C@H](O[C@@H]2O[C@H](C)[C@@H](O)[C@H](N)[C@@H]2O)C[C@@H]2O[C@](O)(C[C@@H](O)C[C@@H](O)[C@H](O)CC[C@@H](O)C[C@@H](O)CC(=O)O[C@H]1C)C[C@H](O)[C@H]2C(=O)O` [AMPHOTERICIN B], the EC50 in assay [1] was 0.25 µg/mL (≈ 0.271 µM); in assay [2], 0.5 µg/mL (≈ 0.541 µM). The MIC in assay [1] was found to be 0.125 µg/mL (≈ 0.135 µM); in assay [2], 0.5 µg/mL (≈ 0.541 µM).

As to `CC[C@H](C)C[C@H](C)CCCCCCCCC(=O)N[C@H]1C[C@@H](O)[C@@H](NCCN)NC(=O)[C@@H]2[C@@H](O)CCN2C(=O)[C@H]([C@H](O)CCN)NC(=O)[C@H]([C@H](O)[C@@H](O)c2ccc(O)cc2)NC(=O)[C@@H]2C[C@@H](O)CN2C(=O)[C@H]([C@@H](C)O)NC1=O` [CASPOFUNGIN], the figures for the EC50 in assay [3] and in assay [4] were 0.59 µg/mL (≈ 0.54 µM) and 28.8 µg/mL (≈ 26.3 µM), respectively. Also, the MIC in assay [3] amounted to 1 µg/mL (≈ 0.915 µM); in assay [4], 128 µg/mL (≈ 117 µM).

In assay [5], `OC(Cn1cncn1)(Cn1cncn1)c1ccc(F)cc1F` [FLUCONAZOLE] returned an EC50 of 0.18 µg/mL (≈ 0.588 µM) and an MIC of 0.5 µg/mL (≈ 1.63 µM). Further, in assay [6], the EC50 stood at 0.09 µg/mL (≈ 0.294 µM) and inhibition of growth (MIC) required 0.125 µg/mL (≈ 0.408 µM).
